Assay results: the array DNA melting data of Ke et al. (doi:10.1101/2024.01.08.574731)

Tests used:
[1] = folding enthalpy; higher = less favourable; fluorescence melt of hairpins on a sequencing array, two-state fit; details: sodium 0.088 M
Procedure, shortened: (§1)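 Hairpins were imaged by Cy3 fluorescence on a sequenced MiSeq flow cell with annealed Cy3 and quencher oligos, in 50 mM Na-HEPES pH 8.0, 25 mM NaCl, in 2.5 °C steps up to 60 °C. Bootstrapped two-state fits of normalised signals gave melting temperature and folding enthalpy. Four replicates were combined by inverse variance, and fitted temperatures were raised by 9.35 °C to match UV melts.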

[2] = melting temperature; fluorescence melt of hairpins on a sequencing array, two-state fit, raised by 9.35 °C to match UV melts; details: sodium 0.088 M
Procedure, shortened: as §1

| Sequence | folding enthalpy [1] | Tm [2] |
| --- | --- | --- |
| GTGCCCGAAAGGGATCAC ((((((....)))..))) | -13.2 kcal/mol | 40.3 °C |
| GTAGACCCGAAAGGGTAC (((..(((....)))))) | -9.26 kcal/mol | 32.3 °C |
| GCTCTCGAAAGAGAAGC ((((((....))).))) | -22 kcal/mol | 49.8 °C |
| GATTTCGAAAGAAATC ((((((....)))))) | -38.2 kcal/mol | 55 °C |
| GGAGCCGAAAGGCCTTCC ((((((....)))..))) | -15.4 kcal/mol | 46.2 °C |
| GTCGCTCCGAAAGGAGAC (((..(((....)))))) | -10.5 kcal/mol | 34.9 °C |
| GTCCCCGAAAGGGCCGAC ((((((....)))..))) | -12.1 kcal/mol | 33 °C |
| GATCAGCTAGCTGATC ((((((....)))))) | -48 kcal/mol | 62.1 °C |
| GCGCCCTCGAAAGAGCGC (((..(((....)))))) | -32 kcal/mol | 54.3 °C |
| GGTCAGCGAAAGCTCACC (((.(((....))).))) | -18.9 kcal/mol | 41.7 °C |
| GATGCCGAAAGGCTCATC ((((((....)))..))) | -10.4 kcal/mol | 32.7 °C |
| GGCCACGAAAGTGTAGCC ((((((....)))..))) | -25 kcal/mol | 53.1 °C |
| GGAAGGGAAACCTTCC ((((((....)))))) | -38 kcal/mol | 55.2 °C |
| GTTAGAGAAATCTAAC ((((((....)))))) | -27.9 kcal/mol | 38.4 °C |
| GATCCTATAAGGATC ((((((...)))))) | -37.8 kcal/mol | 55.2 °C |
| GATCGTCCTTACGATC ((((((....)))))) | -40.7 kcal/mol | 53.8 °C |
| GATCAACAAGTTGATC ((((((....)))))) | -34.2 kcal/mol | 51.8 °C |
| GATCGACCGCTCGATC ((((((....)))))) | -45.2 kcal/mol | 51.7 °C |
| CGTGGGCGGAAACGCACG (((..(((....)))))) | -13.4 kcal/mol | 53.1 °C |
| GGGAAGACGAAAGTCCCC (((..(((....)))))) | -19.1 kcal/mol | 45.3 °C |
| GATCTTTGACAAGATC ((((((....)))))) | -25.1 kcal/mol | 39.4 °C |
| GCCGAGAAATCGGC (((((....))))) | -28.4 kcal/mol | 64.8 °C |
| GTCTGCGCGAAAGCGGAC (((..(((....)))))) | -13.3 kcal/mol | 45.2 °C |
| GATCTACTAGTAGATC ((((((....)))))) | -46.8 kcal/mol | 51.7 °C |

| Sequence | folding enthalpy [1] | Tm [2] |
| --- | --- | --- |
| GTGAAGGGAAACCTTTGC (..((((....))))..) | -20.1 kcal/mol | 31.7 °C |
| GATCTATTAGTAGATC ((((((....)))))) | -33.8 kcal/mol | 44.4 °C |
| GAGCCCCCGAAAGGGCTC (((..(((....)))))) | -32.3 kcal/mol | 65.4 °C |
| GTCGTCGGAAACGATGAC (((.(((....))).))) | -44.4 kcal/mol | 55.5 °C |
| GGGTTGGGAAACTAACCC (((((.(....).))))) | -40.6 kcal/mol | 50.6 °C |
| GGTTGTCGAAAGACCACC (((.(((....))).))) | -26.2 kcal/mol | 48.3 °C |
| GATGCAGGAAACTGTATC (((.(((....))).))) | -33.5 kcal/mol | 44.9 °C |
| GACGGACGAAAGTCGTC (((.(((....)))))) | -27.3 kcal/mol | 55.6 °C |
| GTGTCGGGAAACCGATAC ((.((((....)))).)) | -28.6 kcal/mol | 52.1 °C |
| GTATTACGAAAGTACTAC (((.(((....))).))) | -19.9 kcal/mol | 32.7 °C |
| GATGCGCGAAAGCGGATC (((.(((....))).))) | -30.6 kcal/mol | 64.5 °C |
| GAACGCGAAAGCGGCTTC ((((((....)))..))) | -14.9 kcal/mol | 53.3 °C |
| GGTCGCGAAAGCGAACC ((((((....))).))) | -15.2 kcal/mol | 67.3 °C |
| GCAGTATCGAAAGATTGC (((..(((....)))))) | -20.5 kcal/mol | 34.9 °C |
| GCTCGGCGAAAGCTTAGC (((..((....))..))) | -15.3 kcal/mol | 40.9 °C |
| GCCCACGGAAACGCGGAC (.((.((....)).)).) | -18.4 kcal/mol | 32.8 °C |
| GCGACGGGAAACCGCCAC (.(.(((....))).).) | -13.4 kcal/mol | 31.9 °C |
| GGTAGAGAAATCTACC ((((((....)))))) | -25.2 kcal/mol | 49.2 °C |
| GACCAACGAAAGTTCGTC (((.(((....))).))) | -24.4 kcal/mol | 34.9 °C |
| GAGACCGAAAGGTTACTC ((((((....)))..))) | -12.8 kcal/mol | 34.8 °C |
| GGTCGGGGAAACTCGACC (((((.(....).))))) | -42.8 kcal/mol | 58 °C |
| GATCAAACCGTTGATC ((((((....)))))) | -30.6 kcal/mol | 42 °C |
| TAATCGAAAGATTA (((((....))))) | -15.2 kcal/mol | 38.9 °C |
| AAGCAGAAATGCTT (((((....))))) | -16.8 kcal/mol | 42.1 °C |

| Sequence | folding enthalpy [1] | Tm [2] |
| --- | --- | --- |
| GAGTACGAAAGTACACTC ((((((....)))..))) | -16.2 kcal/mol | 48.3 °C |
| GGTGAGCGAAAGCTAACC (((.(((....))).))) | -33.3 kcal/mol | 55.5 °C |
| GACTGACCGAAAGGTGTC (((..(((....)))))) | -16.9 kcal/mol | 41.4 °C |
| GTTGGACGAAAGTCAAAC (((.(((....))).))) | -26.9 kcal/mol | 50.9 °C |
| GATCTAAGCGTAGATC ((((((....)))))) | -27 kcal/mol | 36.9 °C |
| GCCCACGGAAACACGGGC ((((..(....)..)))) | -24.4 kcal/mol | 46.5 °C |
| GCGGACGGAAACGCCCAC (.((.((....)).)).) | -18.9 kcal/mol | 36.6 °C |
| CGCACGGAAACGTGAGCG ((((((....)))..))) | -14.8 kcal/mol | 50.5 °C |
| GTCTGCGAAAGCATGGAC ((((((....)))..))) | -15.7 kcal/mol | 40.7 °C |
| GTGCAAGGAAACTCGCAC ((((.((....)).)))) | -31.7 kcal/mol | 45.1 °C |
| GCCTGGCGAAAGCCGTGC ((..(((....)))..)) | -12.9 kcal/mol | 48.8 °C |
| GCCCGGCGAAAGCCGAGC ((.((((....)))).)) | -18.4 kcal/mol | 68.3 °C |
| GATCGCCCAGGCGATC ((((((....)))))) | -25.1 kcal/mol | 68.2 °C |
| TAGGAGAAATCCTA (((((....))))) | -8.63 kcal/mol | 25.9 °C |
| GACTTCGGAAACAAAGTC (((((.(....).))))) | -25.6 kcal/mol | 34 °C |
| GCGTTTCGACGC ((((....)))) | -28.6 kcal/mol | 55.9 °C |
| GTCGTCGAAAGACGCGAC ((((((....)))..))) | -12.5 kcal/mol | 55.7 °C |
| GATCTTGCTAAGATC ((((((...)))))) | -31.8 kcal/mol | 45.4 °C |
| CGCGGAAGGTCCGCG ((((((...)))))) | -27.1 kcal/mol | 69.2 °C |
| GATCGGTCACCGATC ((((((...)))))) | -36.2 kcal/mol | 55.8 °C |
| GCAATCGAAAGATTGTGC ((((((....)))..))) | -27.1 kcal/mol | 51.1 °C |
| GTACTGGGAAACTAGTGC (.(((.(....).))).) | -19.4 kcal/mol | 31.2 °C |
| GACGTCCGAAAGGAGTC (((.(((....)))))) | -24 kcal/mol | 49 °C |
| GGCACAGAAATGTGCC ((((((....)))))) | -35.9 kcal/mol | 66.5 °C |

| Sequence | folding enthalpy [1] | Tm [2] |
| --- | --- | --- |
| GATCGTGGCTACGATC ((((((....)))))) | -39.3 kcal/mol | 59 °C |
| GATCTGTCGCCAGATC ((((((....)))))) | -37.6 kcal/mol | 50.1 °C |
| GCCGTGCGAAAGCATTGC ((..(((....)))..)) | -12.6 kcal/mol | 43.2 °C |
| GAACAAGGAAACCTGTTC (((((.(....).))))) | -25.7 kcal/mol | 37.3 °C |
| CGGTACGGAAACGTCCCG (((.(((....))).))) | -25 kcal/mol | 46.6 °C |
| GATCCTATGTAGGATC ((((((....)))))) | -34.9 kcal/mol | 54.5 °C |
| GACGGCGGAAACGCCACC (..((((....))))..) | -9.98 kcal/mol | 26.9 °C |
| GTTTTTGCGAAAGCAAAC (((..(((....)))))) | -11.9 kcal/mol | 35.2 °C |
| GCGTTCAGACGC ((((....)))) | -23.8 kcal/mol | 53.6 °C |
| CGCCCGGAAACGGTAGCG ((((((....)))..))) | -30.4 kcal/mol | 50.9 °C |
| GGACAGGGAAACTTGTCC (((((.(....).))))) | -37.1 kcal/mol | 49 °C |
| GCTAACGAAAGTTGAGC ((((((....))).))) | -26.1 kcal/mol | 41.5 °C |
| GCTCAGCCGAAAGGCAGC (((..(((....)))))) | -13.1 kcal/mol | 41.1 °C |
| CGTCGCGGAAACGCACG (((.(((....)))))) | -19.4 kcal/mol | 50.5 °C |
| GCACTACGAAAGTACTGC (((.(((....))).))) | -26.9 kcal/mol | 37.6 °C |
| GGTAGGCCGAAAGGCACC (((..(((....)))))) | -12 kcal/mol | 41.9 °C |
| GCCTTGGGAAACTAAGGC (((((.(....).))))) | -34.7 kcal/mol | 50.9 °C |
| GTCGCAGGAAACCACGAC ((((..(....)..)))) | -28 kcal/mol | 35.4 °C |
| GATCATATAATGATC ((((((...)))))) | -31.6 kcal/mol | 49 °C |
| GATCAGCGGCTGATC ((((((...)))))) | -51 kcal/mol | 50.7 °C |
| GATCTCGCCGAGATC ((((((...)))))) | -37 kcal/mol | 55.2 °C |
